Structures are written as SMILES.

Data on four compounds can be found in article PMC3972320 (Kidney international, 2013).

For data set [1], the system named is NRK cells. In words: TUNEL staining of apoptotic NRK cells. The data set is classed as cell-based, rat. The essentials: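 NRK rat renal epithelial cells on glass coverslips were serum-starved overnight after confluence. […] Cells were PFA-fixed and TUNEL-stained with DAPI counterstain, then imaged by confocal microscopy. TUNEL-positive/DAPI-positive cells were counted in 5 fields at 40X, across 4 independent experiments.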

A further data set concerns patients. The note with it: among patients with AKI; cited from earlier work.
Data set [2] concerns NRK cells. In words: Oregon Green 488-labeled fluorescent cisplatin uptake by NRK cells. The format is cell-based, rat.
In data set [3] the test system is human OCT2. The format is cell-based.
For data set [4], the target named is T1, human OCT2 (Homo sapiens, UniProt O15244).
T1 sequence (O15244 1-555): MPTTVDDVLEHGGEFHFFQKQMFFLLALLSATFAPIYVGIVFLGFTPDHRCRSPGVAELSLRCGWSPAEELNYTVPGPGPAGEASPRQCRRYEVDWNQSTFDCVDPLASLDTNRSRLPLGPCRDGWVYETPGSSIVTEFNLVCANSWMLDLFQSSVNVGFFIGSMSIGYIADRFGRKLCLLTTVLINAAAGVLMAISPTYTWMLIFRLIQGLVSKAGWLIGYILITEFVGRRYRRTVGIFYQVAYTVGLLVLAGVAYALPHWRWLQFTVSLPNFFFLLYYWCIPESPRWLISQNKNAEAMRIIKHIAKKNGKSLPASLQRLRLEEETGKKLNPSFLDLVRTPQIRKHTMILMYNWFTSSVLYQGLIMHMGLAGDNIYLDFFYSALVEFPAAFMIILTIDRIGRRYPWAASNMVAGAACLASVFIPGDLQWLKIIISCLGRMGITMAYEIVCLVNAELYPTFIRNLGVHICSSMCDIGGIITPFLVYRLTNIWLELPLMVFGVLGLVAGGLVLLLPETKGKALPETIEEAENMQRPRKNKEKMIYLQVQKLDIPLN
The format is cell-based. Conditions: β-glucuronidase 100μg/ml, sialidase 0.1 IU/ml, cimetidine 0.1 mM, added 16 hours prior to assay.

The test system of data set [5] is NRK cells. In words: LDH release from NRK cells on Transwell plates. The format is cell-based, rat. Background: Release of lactate dehydrogenase indicates damage to the cell membrane.
Data set [6] relates to organic cation transporter (OCT). In words: 14C-TEA uptake by NRK cells. The data set is classed as cell-based, rat. The note with it: agent added after 14C-TEA.
Data set [7] relates to human OCT2. In words: Cell surface. The data set is classed as cell-based. The note with it: DSAL, OCT2/V5-transfected CHO cells.
The subject of another data set is OCT2 mRNA. In words: OCT2 mRNA by qPCR in NRK cells transfected with human OCT2/V5. The data set is classed as cell-based, rat. Conditions: DSAL, NRK cells transfected with human OCT2/V5 and Klotho plasmid. Background: Real-time PCR tracks product formation cycle by cycle.
Data set [8] is described as follows: 14C-TEA kinetic study in vivo. The note with it: single injection 10 μl/g BW. Set-up: species or system mouse. The essentials: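 Male WT, Kl/+ and Tg-Kl mice (129sv background, 12–14 weeks, 30–40 g) got a single i.v. dose of 14C-tetraethylammonium (10 μl/g BW; 0.1 mCi/ml, specific activity 3.5 mCi/mmol). Blood and urine were sampled at 0, 30, 60 and 90 […] post injection, with radioactivity by liquid scintillation counting. AUC0-60 is given as mean ± SD of 3 experiments per genotype.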

With `N.N.[Cl][Pt][Cl]` [cisplatin, cis-diammine-dichloroplatinum], the “apoptosis (TUNEL) on cisplatin addition to basolateral medium” value in the data set on NRK cells [1] was “triggers apoptosis”. Besides, the “patients with AKI still having elevated SCr 15 days after treatment” value with patients is recorded as 50%. Further, in the data set on NRK cells [2] (Transwell, apical or basolateral addition), the “side of entry of Oregon Green 488-labeled cisplatin into NRK cells” value is on record as “entered NRK cells solely from the basolateral side”.

Turning to `CN/C(=N/CCSCc1nc[nH]c1C)NC#N` [cimetidine], the “cisplatin-triggered apoptosis (TUNEL), basolateral co-incubation of agent” value in the data set with NRK cells [1] (Klotho or cimetidine basolateral) was “rescued”. For the same compound, the “OCT2 abundance in total cell membrane pool by immunoblot” value in the data set with human OCT2 [3] (CHO cells transfected with OCT2/V5, β-glucuronidase 100μg/ml, sialidase 0.1 IU/ml, cimetidine 0.1 mM) is “did not alter”. In the data set with NRK cells [2] (NRK cells, confocal imaging), the “fluorescent cisplatin uptake, agent added to apical side” value is given as “not by either agent added to the apical side” and the “fluorescent cisplatin uptake, agent added to basolateral side” value is given as “blocked”. The “14C-TEA uptake in OCT2-expressing CHO cells” value at human OCT2 [4] is “reduced”. The “LDH release induced by basolateral cisplatin, agent added into apical side” value in the data set on NRK cells [5] (cisplatin 0.1 mM basolateral, Klotho 0.4 nM or cimetidine 0.1 mM apical) is listed as “not cimetidine decreased LDH release”. Moreover, the “LDH release induced by basolateral cisplatin, basolateral co-incubation of agent” value in the data set with NRK cells [5] (cisplatin 0.1 mM, Klotho 0.4 nM or cimetidine 0.1 mM on basolateral side) is on record as “significantly reduced LDH release”. Further, in [6], the “inhibition of 14C-TEA uptake when 14C-TEA added to basolateral medium 20 minutes prior to agent” value was “inhibitory effect was absent”.

Take `O=C(O)[C@@H](O)[C@H]1OC(=O)[C@H](O)[C@H]1O` [DSAL, D-Saccharic acid 1,4-lactone]: the “effect on Klotho-induced reduction of cell surface OCT2 (2 hours and 2 days)” value in the data set with human OCT2 [7] is given as “blocked”. For the same compound, in the data set with human OCT2 [3] (CHO cells transfected with OCT2/V5, β-glucuronidase 100μg/ml, DSAL 10 μM alone), the “OCT2 protein expression by immunocytochemistry” value is “had no effect”. Moreover, the “effect on the reduction of OCT2 protein by β-glucuronidase” value with human OCT2 [3] (DSAL 10 μM, CHO cells, immunocytochemistry and immunoblot) was “completely blocked”. Further, in the data set on OCT2 mRNA, the “effect on the reduction of rat oct2 mRNA induced by Klotho” value is “did not abolish”.

In the case of `CC[N+](CC)(CC)CC` [^14C-TEA, ^14C-tetraethylammonium], the results for the “AUC0-60 of 14C-TEA, Blood 14C-TEA” value in [8] (Kl/+ mice), in data set [8] (Tg-Kl mice) and in data set [8] (WT mice) were 4.13±0.12 (3) nmol/μl, 2.22±0.12 (3) nmol/μl and 2.68±0.18 (3) nmol/μl, respectively. The “AUC0-60 of 14C-TEA, Urine excretion rate 14C-TEA” value is given as 1.36±0.08 (3) pmol/mim in [8] (Tg-Kl mice) and 2.08±0.08 (3) pmol/mim in data set [8] (WT mice).
